Measured values published in ChEMBL document CHEMBL1138514, “Rhodamine inhibitors of P-glycoprotein: an amide/thioamide "switch" for ATPase activity” (J Med Chem, 2009).

Assays:
[1] = test system: CCN(CC)C(=O)c1ccc(-c2c3ccc(=[N+](C)C)cc-3[se]c3cc(N(C)C)ccc23)s1; assay: not read
[2] = test system: CN(C)c1ccc(-c2c3ccc(=[N+](C)C)cc-3[te]c3cc(N(C)C)ccc23)cc1; assay: not read
[3] = test system: CN(C)c1ccc2c(-c3ccc(C(=O)O)s3)c3ccc(=[N+](C)C)cc-3[te]c2c1; assay: not read
[4] = test system: CN(C)c1ccc2c(-c3ccc(C(=O)O)s3)c3ccc(=[N+](C)C)cc-3sc2c1; assay: not read
[5] = test system: CN(C)c1ccc2c(-c3ccc(N4CCOCC4)cc3)c3ccc(=[N+](C)C)cc-3sc2c1; assay: not read
[6] = test system: CN(C)c1ccc2c(-c3ccccc3)c3ccc(=[N+](C)C)cc-3[te]c2c1; assay: not read
[7] = test system: CN(C)c1ccc2c(-c3ccsc3C(=O)O)c3ccc(=[N+](C)C)cc-3[se]c2c1; assay: not read
[8] = test system: CN(C)c1ccc2c(-c3ccsc3C(=O)O)c3ccc(=[N+](C)C)cc-3sc2c1; assay: not read
[9] = test system: CN(C)c1ccc2c(CCCOc3ccccc3)c3ccc(=[N+](C)C)cc-3sc2c1; assay: not read
[10] = test system: CN(C)c1cccc(-c2c3ccc(=[N+](C)C)cc-3[se]c3cc(N(C)C)ccc23)c1; assay: not read
[11] = test system: CN(C)c1cccc(-c2c3ccc(=[N+](C)C)cc-3[te]c3cc(N(C)C)ccc23)c1; assay: not read
[12] = test system: COc1ccc(-c2c3ccc(=[N+](C)C)cc-3[se]c3cc(N(C)C)ccc23)cc1OC; assay: not read
[13] = test system: COc1ccc(-c2c3ccc(=[N+](C)C)cc-3sc3cc(N(C)C)ccc23)cc1OC; assay: not read
[14] = test system: COc1cccc(-c2c3ccc(=[N+](C)C)cc-3[se]c3cc(N(C)C)ccc23)c1; assay: not read
[15] = test system: COc1cccc(-c2c3ccc(=[N+](C)C)cc-3[te]c3cc(N(C)C)ccc23)c1; assay: not read
[16] = test system: C[N+](C)=c1ccc2c(-c3ccccc3)c3cc4c5c(c3[te]c-2c1)CCCN5CCC4; assay: not read
[17] = test system: CCN(CC)C(=O)c1ccc(-c2c3ccc(=[N+](C)C)cc-3[se]c3cc(N(C)C)ccc23)s1; assay: (§1) Induction of mouse cysteine-less MDR3 ATPase activity by apparent Michaelis-Menten constant
In short: (§2)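 Isolated P-gp ATPase activity is measured as inorganic phosphate released across a range of rhodamine concentrations. KM is the apparent Michaelis-Menten constant, the concentration giving half-maximal stimulation of ATPase activity.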

[18] = test system: CCN(CC)C(=O)c1ccc(-c2c3ccc(=[N+](C)C)cc-3sc3cc(N(C)C)ccc23)s1; assay: as §1
In short: as §2

[19] = test system: CCN(CC)C(=O)c1ccccc1-c1c2ccc(=[N+](C)C)cc-2sc2cc(N(C)C)ccc12; assay: as §1
In short: as §2

[20] = test system: CCOC(=O)c1ccc(-c2c3ccc(=[N+](C)C)cc-3sc3cc(N(C)C)ccc23)s1; assay: as §1
In short: as §2

[21] = test system: CN(C)c1ccc2c(-c3ccc(CCl)cc3)c3ccc(=[N+](C)C)cc-3oc2c1; assay: as §1
In short: as §2

[22] = test system: CN(C)c1ccc2c(-c3ccccc3C(=O)O)c3ccc(=[N+](C)C)cc-3sc2c1; assay: as §1
In short: as §2

[23] = test system: CN(C)c1ccc2c(-c3ccsc3C(=O)O)c3ccc(=[N+](C)C)cc-3[se]c2c1; assay: as §1
In short: as §2

[24] = test system: CN(C)c1ccc2c(CCCOc3ccccc3)c3ccc(=[N+](C)C)cc-3sc2c1; assay: as §1
In short: as §2

[25] = test system: COC(=O)c1ccccc1-c1c2ccc(=[N+](C)C)cc-2sc2cc(N(C)C)ccc12; assay: as §1
In short: as §2

[26] = test system: COc1ccc(-c2c3ccc(=[N+](C)C)cc-3sc3cc(N(C)C)ccc23)cc1OC; assay: as §1
In short: as §2

[27] = test system: COc1cccc(-c2c3ccc(=[N+](C)C)cc-3[se]c3cc(N(C)C)ccc23)c1; assay: as §1
In short: as §2

[28] = test system: COc1ccc(-c2c3ccc(=[N+](C)C)cc-3sc3cc(N(C)C)ccc23)cc1; assay: not read

## ATP-dependent translocase ABCB1 (Homo sapiens)
[1]
  Km: 0.68 µM
[2]
  Km: 9 µM
[3]
  Km: 9.6 µM
[4]
  Km: 140 µM
[5]
  Km: 10 µM
[6]
  Km: 8.3 µM
[7]
  Km: 56 µM
[8]
  Km: 111 µM
[9]
  Km: 3.2 µM
[10]
  Km: 3.5 µM
[11]
  Km: 2 µM
[12]
  Km: 8.3 µM
[13]
  Km: 4.9 µM
[14]
  Km: 3.3 µM
[15]
  Km: 3.2 µM
[16]
  Km: 4.4 µM

## ATP-dependent translocase ABCB1 (Mus musculus)
[17]
  Km: 3.6 µM
[18]
  Km: 3.4 µM
[19]
  Km: 5.7 µM
[20]
  Km: 156 µM
[21]
  Km: 77 µM
[22]
  Km: 56 µM
[23]
  Km: 29 µM
[24]
  Km: 6 µM
[25]
  Km: 266 µM
[26]
  Km: 35 µM
[27]
  Km: 44 µM
[12]
  Km: 67 µM
[28]
  Km: 75 µM
